ChEMBL document CHEMBL4145630, “Development of Highly Potent and Selective Steroidal Inhibitors and Degraders of CDK8” (ACS Med Chem Lett, 2018)
Activity calls are given as the source filed them. No cut-off for these calls is given here.

Columns and labels:
[1] = target: T1, Cyclin-dependent kinase 8 (Homo sapiens, UniProt P49336); assay: Inhibition of CDK8 (unknown origin)
[2] = target: T1, Cyclin-dependent kinase 8; assay: Inhibition of CDK8 in human HepG2 cells assessed as reduction in IFNgamma-induced STAT1 phosphorylation at S727 measured after 18 hrs by Western blot analysis; assay type: cell-based
[3] = target: T2, Protein cereblon/Cyclin-dependent kinase 8 (Homo sapiens) (UniProt P49336+Q96SW2); assay: Induction of CRBN-mediated CDK8 degradation in human Jurkat cells at 0.1 to 1 uM measured after 6 to 24 hrs by immunoblot analysis; assay type: cell-based
T2 sequence (P49336 whole entry, looked up): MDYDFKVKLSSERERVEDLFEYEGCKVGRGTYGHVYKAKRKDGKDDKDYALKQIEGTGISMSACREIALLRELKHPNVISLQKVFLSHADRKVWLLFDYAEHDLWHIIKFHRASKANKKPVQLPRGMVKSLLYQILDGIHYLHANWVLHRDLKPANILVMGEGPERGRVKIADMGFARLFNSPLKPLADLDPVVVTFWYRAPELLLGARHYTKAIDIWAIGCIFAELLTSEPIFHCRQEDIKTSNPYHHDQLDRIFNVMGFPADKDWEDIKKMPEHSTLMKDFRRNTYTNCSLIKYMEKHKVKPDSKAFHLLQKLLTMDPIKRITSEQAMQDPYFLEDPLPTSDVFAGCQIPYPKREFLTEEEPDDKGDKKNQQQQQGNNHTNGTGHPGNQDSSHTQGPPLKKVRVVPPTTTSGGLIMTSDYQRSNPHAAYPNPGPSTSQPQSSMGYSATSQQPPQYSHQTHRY
T2 sequence (Q96SW2 whole entry, looked up): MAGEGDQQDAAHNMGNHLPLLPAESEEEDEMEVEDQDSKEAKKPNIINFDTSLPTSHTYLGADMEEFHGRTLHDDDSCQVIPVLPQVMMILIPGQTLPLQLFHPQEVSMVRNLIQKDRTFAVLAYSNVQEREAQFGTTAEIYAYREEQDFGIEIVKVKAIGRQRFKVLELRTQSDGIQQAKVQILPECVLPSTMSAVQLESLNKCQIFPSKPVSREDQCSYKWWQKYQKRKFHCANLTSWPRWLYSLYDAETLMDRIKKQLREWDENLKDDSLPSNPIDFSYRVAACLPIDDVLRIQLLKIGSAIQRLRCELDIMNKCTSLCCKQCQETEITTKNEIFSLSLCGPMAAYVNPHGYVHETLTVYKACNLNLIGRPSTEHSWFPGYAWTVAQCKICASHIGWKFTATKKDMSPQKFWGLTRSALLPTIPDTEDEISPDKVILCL
Method in brief: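 Jurkat cells were treated with compound at 0.1 or 1 μM. Lysates were collected at 6 and 24 h, and CDK8 protein levels were assessed by immunoblot.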

Jurkat = assay: Effect on CDK8 mRNA levels in human Jurkat cells at 1 uM after 24 hrs by qPCR analysis; assay type: functional, cell-based
Method in brief: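 Jurkat cells exposed to 1 μM or vehicle for 24 h; Cdk8 mRNA quantified by qPCR with two separate Cdk8 primer sets, normalized to Actin.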

[4] = target: T2, Protein cereblon/Cyclin-dependent kinase 8 (Homo sapiens); assay: Induction of CRBN-mediated CDK8 degradation in wild-type human MOLT4 cells at 5 uM measured after 24 hrs by immunoblot analysis
Method in brief: (§1)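 Wild-type Molt4 cells and Molt4 cells with CRISPR/Cas9 deletion of CRBN were treated with increasing concentrations for 24 h; CDK8 in lysates detected by immunoblot.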

[5] = target: T2, Protein cereblon/Cyclin-dependent kinase 8 (Homo sapiens); assay: Induction of CRBN-mediated CDK8 degradation in human Jurkat cells at 1 uM measured after 6 hrs in presence of N-((3S,17S)-17-(isoquinolin-7-yl)-10,13-dimethylhexadecahydro-1H-cyclopenta[a]phenanthren-3-yl)-Nmethyl-1-((2-(1-methyl-2,6-dioxopiperidin-3-yl)-1,3-dioxoisoindolin-4-yl)amino)-3,6,9,12-tetraoxapentadecan-15-amide by immunoblot analysis; assay type: cell-based
Method in brief: (§2)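 Rescue design: Jurkat cells pretreated with bortezomib (10 μM), MLN4924, lenalidomide in excess, or an excess of a CDK8-binding analogue unable to bind CRBN, then exposed to the degrader; CDK8 levels assessed by immunoblot.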

[6] = target: T2, Protein cereblon/Cyclin-dependent kinase 8 (Homo sapiens); assay: Induction of CRBN-mediated CDK8 degradation in human Jurkat cells at 1 uM measured after 6 hrs in presence of neddylation inhibitor MLN4924 by immunoblot analysis; assay type: cell-based; method in brief: as §2
[7] = target: T2, Protein cereblon/Cyclin-dependent kinase 8 (Homo sapiens); assay: Induction of CRBN-mediated CDK8 degradation in wild-type human Jurkat cells at 20 uM measured after 24 hrs by immunoblot analysis; assay type: cell-based
Method in brief: (§3)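 Jurkat cells incubated with increasing concentrations (up to 20 μM in the widest series) for 24 h; lysate CDK8 levels read by immunoblot.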

[8] = target: Cyclin-dependent kinase 19 (Homo sapiens, UniProt Q9BWU1); assay: Induction of CDK19 degradation in human Jurkat cells up to 20 uM measured after 24 hrs by immunoblot analysis
Chain of Cyclin-dependent kinase 19 (Q9BWU1 whole entry): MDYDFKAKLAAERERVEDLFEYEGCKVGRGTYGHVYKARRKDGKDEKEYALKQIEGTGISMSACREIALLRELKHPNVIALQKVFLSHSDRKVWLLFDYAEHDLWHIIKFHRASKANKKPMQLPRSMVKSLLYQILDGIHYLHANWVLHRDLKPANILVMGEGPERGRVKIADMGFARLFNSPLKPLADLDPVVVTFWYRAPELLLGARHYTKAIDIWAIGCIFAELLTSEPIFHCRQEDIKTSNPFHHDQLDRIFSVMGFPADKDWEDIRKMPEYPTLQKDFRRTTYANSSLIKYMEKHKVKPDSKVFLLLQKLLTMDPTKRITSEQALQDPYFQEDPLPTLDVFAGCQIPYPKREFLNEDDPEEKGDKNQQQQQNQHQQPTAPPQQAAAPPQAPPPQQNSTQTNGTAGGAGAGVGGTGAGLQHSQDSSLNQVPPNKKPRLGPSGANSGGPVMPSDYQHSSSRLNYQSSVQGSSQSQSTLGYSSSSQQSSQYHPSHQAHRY

[9] = target: T2, Protein cereblon/Cyclin-dependent kinase 8 (Homo sapiens); assay: Induction of CRBN-mediated CDK8 degradation in wild-type human Jurkat cells at 1 to 10 uM measured after 24 hrs by immunoblot analysis; assay type: cell-based; method in brief: as §3
[10] = target: T1, Cyclin-dependent kinase 8; assay: Induction of CDK8 degradation in human MOLT4 cells harboring CRBN deletion mutant at 0.1 to 5 uM measured after 24 hrs by immunoblot analysis; assay type: cell-based; method in brief: as §1
[11] = target: T2, Protein cereblon/Cyclin-dependent kinase 8 (Homo sapiens); assay: Induction of CRBN-mediated CDK8 degradation in human Jurkat cells at 1 uM measured after 6 to 24 hrs by immunoblot analysis; assay type: cell-based
Method in brief: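 Jurkat cells given 0.1 or 1 μM; lysates collected at 6 and 24 h and probed for CDK8 by immunoblot.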

[12] = target: T2, Protein cereblon/Cyclin-dependent kinase 8 (Homo sapiens); assay: Induction of CRBN-mediated CDK8 degradation in human Jurkat cells at 1 uM measured after 6 hrs in presence of proteasome inhibitor bortezomib by immunoblot analysis; assay type: cell-based; method in brief: as §2
[13] = target: Protein cereblon/Cyclin-dependent kinase 19 (Homo sapiens) (UniProt Q9BWU1+Q96SW2); assay: Induction of CRBN-mediated CDK19 degradation in wild-type human Jurkat cells up to 20 uM measured after 24 hrs by immunoblot analysis; assay type: cell-based
Chain of Protein cereblon/Cyclin-dependent kinase 19 (Homo sapiens) (Q96SW2 whole entry, looked up): as the sequence (Q96SW2 whole entry, looked up) above
Chain of Protein cereblon/Cyclin-dependent kinase 19 (Homo sapiens) (Q9BWU1 whole entry, looked up): as the sequence (Q9BWU1 whole entry) above
Method in brief: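 Jurkat cells treated for 24 h; CDK19 protein in cell lysates assessed by immunoblot.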

[14] = target: T2, Protein cereblon/Cyclin-dependent kinase 8 (Homo sapiens); assay: Induction of CRBN-mediated CDK8 degradation in human Jurkat cells at 1 uM measured after 6 hrs in presence of lenalidomide by immunoblot analysis; assay type: cell-based; method in brief: as §2
[15] = target: T2, Protein cereblon/Cyclin-dependent kinase 8 (Homo sapiens); assay: Induction of CRBN-mediated CDK8 degradation in human Jurkat cells at 0.1 to 10 uM measured after 24 hrs by immunoblot analysis; assay type: cell-based; method in brief: as §3
[16] = target: T2, Protein cereblon/Cyclin-dependent kinase 8 (Homo sapiens); assay: Induction of CRBN-mediated CDK8 degradation in human Jurkat cells up to 10 uM measured after 24 hrs by immunoblot analysis; assay type: cell-based; method in brief: as §3

T1 sequence (P49336 whole entry): as the sequence (P49336 whole entry, looked up) above

Structure (SMILES)	IC50 [1] [nM]	further results
C[C@]12CC[C@H](O)CC1=CC[C@@H]1[C@@H]2CC[C@]2(C)C(c3ccc4cn[nH]c4c3)=CC[C@@H]12	> 10000	–
C[C@]12CC[C@H](n3ccnn3)C[C@@H]1CC[C@@H]1[C@@H]2CC[C@]2(C)[C@@H](c3ccc4ccncc4c3)CC[C@@H]12	24	–
C[C@]12CC[C@H](O)CC1=CC[C@@H]1[C@@H]2CC[C@]2(C)C(c3ccc4cnccc4c3)=CC[C@@H]12	8240	–
C[C@]12CC[C@H](O)C[C@@H]1CC[C@@H]1[C@@H]2CC[C@]2(C)C(c3ccc4ccncc4c3)=CC[C@@H]12	1010	–
C[C@]12CC[C@H](O)CC1=CC[C@@H]1[C@@H]2CC[C@]2(C)C(c3ccc4nc(N)ncc4c3)=CC[C@@H]12	2300	–
CN(C)[C@H]1C[C@@]23CC[C@@]4(O2)C(=CC[C@]2(C)C(c5ccc6ccncc6c5)=CCC24)C=C3[C@@H](O)[C@@H]1O (stereo partly specified)	–	inhibition [2]: Dose-dependent effect
C[C@]12CC[C@H]3[C@@H](CC=C4C[C@@H](O)CC[C@@]43C)[C@@H]1CC[C@@H]2c1ccc2cnccc2c1	6000	–
C[C@]12CC[C@H](O)CC1=CC[C@@H]1[C@@H]2CC[C@]2(C)C(c3ccc4ccncc4c3)=CC[C@@H]12	164	–
C[C@]12CC[C@H](O)CC1=CC[C@@H]1[C@@H]2CC[C@]2(C)C(c3ccc4c(N)n[nH]c4c3)=CC[C@@H]12	1520	–
C[C@]12CC[C@H](N3CCOCC3)C[C@@H]1CC[C@@H]1[C@@H]2CC[C@]2(C)[C@@H](c3ccc4ccncc4c3)CC[C@@H]12	120	–
CN(CCCCCOCCOCCNc1cccc2c1C(=O)N(C1CCC(=O)NC1=O)C2=O)[C@H]1CC[C@@]2(C)[C@@H](CC[C@@H]3[C@@H]2CC[C@]2(C)[C@@H](c4ccc5ccncc5c4)CC[C@@H]32)C1 (stereo partly specified)	–	Activity [3]: inactive
CN(C(=O)CCOCCOCCOCCOCCNc1cccc2c1C(=O)N(C1CCC(=O)NC1=O)C2=O)[C@H]1CC[C@@]2(C)[C@@H](CC[C@@H]3[C@@H]2CC[C@]2(C)[C@@H](c4ccc5ccncc5c4)CC[C@@H]32)C1 (stereo partly specified)	159	Activity (Jurkat): inactive; Activity [4]: Active; Activity [5]: inactive; Activity [6]: inactive; Activity [7]: inactive; Activity [8]: inactive; Activity [9]: Active; Activity [10]: inactive; Activity [11]: Active; Activity [12]: inactive; Activity [13]: inactive; Activity [14]: inactive
C[C@]12CC[C@H](O)CC1=CC[C@@H]1[C@@H]2CC[C@]2(C)C(c3ccc4[nH]ncc4c3)=CC[C@@H]12	> 10000	–
C[C@]12CC[C@H](O)C[C@@H]1CC[C@@H]1[C@@H]2CC[C@]2(C)[C@@H](c3ccc4ccncc4c3)CC[C@@H]12	208	–
C[C@]12CC[C@H]3[C@@H](CC=C4C[C@@H](O)CC[C@@]43C)[C@@H]1CC[C@@H]2c1ccc2[nH]ncc2c1	> 10000	–
C[C@]12CC[C@H]3[C@@H](CC=C4C[C@@H](O)CC[C@@]43C)[C@@H]1CC[C@@H]2c1ccc2nc(N)ncc2c1	108	–
C[C@]12CC[C@H]3[C@@H](CC=C4C[C@@H](O)CC[C@@]43C)[C@@H]1CC[C@@H]2c1ccc2cn[nH]c2c1	> 10000	–
CN(C(=O)CCOCCOCCNc1cccc2c1C(=O)N(C1CCC(=O)NC1=O)C2=O)[C@H]1CC[C@@]2(C)[C@@H](CC[C@@H]3[C@@H]2CC[C@]2(C)[C@@H](c4ccc5ccncc5c4)CC[C@@H]32)C1 (stereo partly specified)	192	Activity [15]: inactive
CN1C(=O)CCC(N2C(=O)c3cccc(NCCOCCOCCOCCOCCC(=O)N(C)[C@H]4CC[C@@]5(C)[C@@H](CC[C@@H]6[C@@H]5CC[C@]5(C)[C@@H](c7ccc8ccncc8c7)CC[C@@H]65)C4)c3C2=O)C1=O (stereo partly specified)	443	Activity [16]: inactive
C[C@]12CC[C@H]3[C@@H](CC=C4C[C@@H](O)CC[C@@]43C)[C@@H]1CC[C@@H]2c1ccc2c(N)n[nH]c2c1	682	–
C[C@]12CC[C@H]3[C@@H](CC=C4C[C@@H](O)CC[C@@]43C)[C@@H]1CC[C@@H]2c1ccc2cnncc2c1	> 10000	–
CN[C@H]1CC[C@@]2(C)[C@@H](CC[C@@H]3[C@@H]2CC[C@]2(C)[C@@H](c4ccc5ccncc5c4)CC[C@@H]32)C1	1320	–
C[C@]12CC[C@H](O)CC1=CC[C@@H]1[C@@H]2CC[C@]2(C)C(c3ccc4cnncc4c3)=CC[C@@H]12	> 10000	–
C[C@]12CC[C@H]3[C@@H](CC=C4C[C@@H](O)CC[C@@]43C)[C@@H]1CC[C@@H]2c1ccc2ccncc2c1	48	–
CN(C)[C@@H]1CC[C@@]2(C)[C@@H](CC[C@@H]3[C@@H]2CC[C@]2(C)[C@@H](c4ccc5ccncc5c4)CC[C@@H]32)C1	64	–
CC(=O)N(C)[C@H]1CC[C@@]2(C)[C@@H](CC[C@@H]3[C@@H]2CC[C@]2(C)[C@@H](c4ccc5ccncc5c4)CC[C@@H]32)C1	34	–
CN(C)[C@H]1CC[C@@]2(C)[C@@H](CC[C@@H]3[C@@H]2CC[C@]2(C)[C@@H](c4ccc5ccncc5c4)CC[C@@H]32)C1	24	–
